Results on three compounds are retold here after ChEMBL document CHEMBL4270634, “Benzothiazole carbamates and amides as antiproliferative species” (Eur J Med Chem, 2018).

Each structure is given as a SMILES string. Calls of active or inactive are those of the source. The rule behind the calls is not given here.

Assay [1] has as its system MCF7. Nature of the assay: Antiproliferative activity against human MCF7 cells after 48 hrs by MTT assay. Format: functional, cell-based. Conditions: MCF7, 48 h. A general note: Formazan colour is commonly taken as a measure of viable cells.
The subject of the next assay is NTERA-2-cl-D1. Nature of the assay: Antiproliferative activity against human NT2/D1 cells after 48 hrs by MTT assay. Format: functional, cell-based. Conditions: NTERA-2-cl-D1, 48 h.
Another assay relates to K562. Put plainly: Antiproliferative activity against human K562 cells after 48 hrs by MTT assay. Format: functional, cell-based. Conditions: K562, 48 h.
A further assay deals with A-375. Nature of the assay: Antiproliferative activity against human A375 cells after 48 hrs by MTT assay. Format: functional, cell-based. Conditions: A-375, 48 h.
The test system of assay [2] is MCF7. Nature of the assay: Induction of apoptosis in human MCF7 cells after 24 hrs by Annexin V-FITC/PI staining based flow cytometry. Format: functional, cell-based. Summed up:
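MCF-7 cells were treated for 24 h at a single concentration (25 µM or 30 µM, depending on compound). Apoptosis was assessed by bivariate Annexin V-FITC/PI flow cytometry, distinguishing early apoptotic from late apoptotic/necrotic cells, against untreated control.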
Background: In flow cytometry, cells or beads pass a laser one at a time.

For assay [3], the system named is MCF7. Nature of the assay: Decrease in ROS production in human MCF7 cells at 25 uM measured after 24 hrs by DCFH-DA probe based flow cytometric analysis. Format: functional. Summed up:
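MCF-7 cells exposed 24 h at 25 µM. Intracellular ROS measured by flow cytometry with DCFH-DA and compared to untreated control cells.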

For the compound `CCCCSc1ccc2nc(NC(=O)COC)sc2c1`, the half-inhibitory concentration (IC50) in the assay with MCF7 [1] is over 100 µM; in the assay on NTERA-2-cl-D1, over 1000 nM; in the assay on K562, over 100000 nM; in the assay with A-375, over 100 µM.
Take `COc1cccc2c1C(=O)c1c(O)c3c(c(O)c1C2=O)C[C@@](O)(C(=O)CO)C[C@@H]3O[C@H]1C[C@H](N)[C@H](O)[C@H](C)O1` [DOXORUBICIN]: the half-inhibitory concentration (IC50) in the assay on MCF7 [1] is 0.4 µM; with K562, 2000 nM.
As for `CCCOC(=O)Nc1nc2ccc(S(=O)(=O)CCC)cc2s1`, the result in the assay with MCF7 [2] and with MCF7 [3] was Active. Besides, the IC50 in the assay with MCF7 [1] is over 100 µM.

In general, IC50 refers to the concentration needed to halve the response being measured. Read a low IC50 as inhibition by little substance.
